Source: PubChem BioAssay
eIF4E 4G PPI: eIF4E–eIF4G protein interaction inhibitors, primary screen, biochemical, uHTS, TR-FRET, eIF4GI fragment; Eukaryotic translation initiation factor 4E (Mus musculus) + Eukaryotic translation …; AID 782, 2007; inhibition, % at 21.7 µM; TR-FRET eIF4E-eIF4GI(517-606) binding, 2 h; 220,000 tested, 0.37% active;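 active means inhibition above about 30%, limit read from the data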;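 further: 0% = full FRET control wells and 100% = background wells lacking eIF4GI fragment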
PABP1 MLLE inh: inhibitors of PABP1 MLLE–PAM2 peptide binding, primary screen, biochemical, fluorescence polarization, FITC-PAM2, GST-MLLE; Polyadenylate-binding protein 1 (Homo sapiens), P11940; AID 588489, 2011; inhibition, % at 20 µM; 360,000 tested, 0.36% active; in the data active means inhibition above about 35%, passing the limit was not always enough;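 further: plate controls were DMSO wells with GST-MLLE for no effect and wells lacking GST-MLLE protein for full effect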
HCV core dimer: inhibitors of HCV core protein dimerization, primary screen, biochemical, TR-FRET, high-throughput | TR-FRET GST/Flag-core106 dimerization, 1536-well | inhibition, % at 5 µM | 300,000 tested, 0.33% active | AID 1899, 2009;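 active means inhibition above the mean of all tested compounds plus 3 SD, set per screening campaign, cut at about 45% in these data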
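System: GST-tagged and Flag-tagged HCV core protein residues 1-106 / Input: core106 proteins, GST 13.5 nM and Flag 17 nM / Buffer or medium: KF-containing HEPES buffer, pH 7.45, DTT, CHAPS, BSA / Probe or stimulus: Eu-anti-GST and XL665-anti-Flag labelled anti-tag antibodies / Schedule: 4 h, 22.5 °C incubation / Technique: TR-FRET 671 and 617 nm emission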
PABP FP inh: PABP poly(A) RNA binding inhibitors, primary screen, biochemical, fluorescence polarization, uHTS; Polyadenylate-binding protein 1 (Homo sapiens), P11940; calls only at 35 µM; AID 2014, 2009; 290,000 tested, 1% active;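 further: calls also rest on retests at 20 µM and on dose response follow-up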
UBC9 SUMO inh: inhibitors of in vitro SUMOylation cascade, primary screen, biochemical, HTRF, uHTS | AID 2006, 2009 | HTRF SUMOylation assay, SAE1/SAE2 + UBC9 | 290,000 tested, 0.36% active | inhibition, % at 35 µM; in the data active means inhibition above about 50%, passing the limit was not always enough; inconclusive means no clear call, values can overlap the other calls
Target sequence (P63279 whole entry, looked up): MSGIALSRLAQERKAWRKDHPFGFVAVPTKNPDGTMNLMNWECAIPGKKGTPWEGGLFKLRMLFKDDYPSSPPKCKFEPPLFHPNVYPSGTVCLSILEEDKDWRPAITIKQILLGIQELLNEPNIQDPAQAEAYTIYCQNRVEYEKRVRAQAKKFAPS
eIF4H FP inh: human eIF4H binding inhibitors, primary screen, translation initiation inhibitor project, biochemical, uHTS, fluorescence polarization. Eukaryotic translation initiation factor 4H (Homo sapiens), Q15056. 290,000 tested, 0.94% active. eIF4H fluorescence polarization binding assay. inhibition, % at 35 µM;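 further: calls also rest on retests at 20 µM and on dose response follow-up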
An asterisk follows results filed as active; i = inactive; ? = inconclusive; · = not tested or not shown; + = active, no number. Sampled rows, rich in hits. Any-hit rate of the full collection: about 1.8%. Unless noted, how the calls were made is not given here.

SMILES	eIF4E 4G PPI	PABP1 MLLE inh	HCV core dimer	PABP FP inh	UBC9 SUMO inh	eIF4H FP inh
CCn1c(C(=O)O)c(CC(=O)Nc2cccc(C(F)(F)F)c2)c2ccccc21	·	12	7	i	9	0
Cc1nc(C(=O)Nc2cc(F)cc(Cl)c2)sc1C1(C)CC(c2ccccc2)=NO1 (stereo not drawn)	·	-9	9	·	·	·
CC1(N2CCCCC2)C(=O)c2ccccc2C1=O	0	10	1	+	-7	+
Oc1c(Cl)cc(Cl)cc1C=Nc1ccc2c(c1)OCCO2	0	-46	11	+	32	16*
Brc1ccc(-c2csc(/N=C/N3CCOCC3)n2)cc1	-1	3	1	i	7	1
CCc1cc(C(=O)c2ccc(OC)cc2)c(N)s1	2	28	-17	i	2	-3
Cc1cc(C)c2c(CC(=O)N(CCC#N)Cc3cccnc3)coc2c1	-4	-7	6	i	7	-6
NS(=O)(=O)c1ccc(CCNS(=O)(=O)c2cccc3nsnc23)cc1	·	6	-2	i	2	3
CC(C)n1ncc(N2CCOCC2)c(Cl)c1=O	·	-10	-4	i	10	-12
O=C(O)CCCCC1CCSS1 (stereo not drawn)	72*	28	23	i	·	94
CCCN(CC(=O)Nc1cc(C)on1)CC(=O)Nc1ccccc1C	·	-2	·	·	·	·
O=c1[nH][nH]c2cc(=O)n(-c3ccc(Cl)cc3)nc12	0	5	-2	i	9	59
COc1ccc([N+](=O)[O-])cc1N(CC(O)CN1C(=O)NC(C)(C)C1=O)S(=O)(=O)c1ccc(C)cc1 (stereo not drawn)	·	-7	·	·	·	·
N=C1/C(=C/c2cccn2Cc2ccc(Cl)cc2)C(=O)N=C2SC=CN12	7	1	7	i	50*	-10
CCOc1ccc2[nH]c(=O)c(C(c3nnnn3Cc3ccco3)N3CCN(C)CC3)cc2c1 (stereo not drawn)	-2	-14	-3	i	12	39
NNC(=O)c1oc2nc(-c3cccs3)cc(-c3ccco3)c2c1N	·	-52	-5	+	65	?
CCOC(=O)c1c(N)sc2c1CCS(=O)(=O)C2	3	39*	-2	i	21	18
Cc1c(NC(=O)CSCc2ccc(Br)cc2)c(=O)n(-c2ccccc2)n1C	-2	-14	8	+	9	+
CC1(c2ccc3noc(-c4ccc(F)cc4)c3c2)OCCO1	-2	68*	-4	i	18	11
Oc1ccc(C=NN=Cc2ccco2)c(O)c1	·	-3	·	·	·	·
O=c1[nH]ncc(N2CCCC2)c1Cl	81*	15	-10	i	9	15
Cc1cc(C(=O)NC(=S)Nc2cccc(C(=O)O)c2C)ccc1[N+](=O)[O-]	8	19	-4	i	10	2
COc1cc(CCNC2=CC(=O)c3ncccc3C2=O)ccc1O	·	15	·	·	·	·
O=C(Nc1ccc2nc(-c3cccs3)[nH]c2c1)c1cccs1	-8	12	-6	i	22	-9
CC(C)(C)C1=Nn2c(nnc2-c2ccccn2)SC1	51*	-16	2	i	-10	1
SMILES	eIF4E 4G PPI	PABP1 MLLE inh	HCV core dimer	PABP FP inh	UBC9 SUMO inh	eIF4H FP inh
Cc1nnc(SCC(=O)Nc2sccc2C#N)s1	·	3	33	i	10	50
COc1ccc(NC(=S)NC(=O)c2ccccc2)cn1	·	42*	·	i	0	7
O=C(COC(=O)c1ccccn1)NC(=O)c1ccccc1	·	0	·	·	·	·
COCCNC(=O)Cn1nc(-c2ccccc2C)ccc1=O	·	-5	-7	i	2	4
Cc1ccc(C)c(S(=O)(=O)Nc2ccc(O)c(Sc3ncn[nH]3)c2)c1	7	18	-2	+	-5	79*
CCn1c2ccccc2c2cc(/C(C)=N/O)ccc21	7	-6	4	i	10	1
CN(Cc1ccc2c(c1)CCCN2C)C(=O)[C@H]1O[C@@H](n2ccc(=O)[nH]c2=O)[C@H](O)[C@@H]1O	·	47*	·	·	·	·
Cc1csc(=O)n1CCC(=O)OCC(=O)NNC(=O)c1ccc(Cl)cc1	·	45*	·	·	·	·
N#C/C(=C\c1ccc(OCC(N)=O)cc1)c1ccccc1	-8	-2	-11	i	18	1
O=C(O)c1ccccc1C(=O)Nc1cccc([N+](=O)[O-])c1	0	-8	-1	i	8	-7
CCCSc1nc(C)cc(C)c1S(=O)(=O)c1ccccc1C	-1	0	5	i	-6	-4
Cc1cc(C)nc(SCC(=O)NN=Cc2ccc(C)o2)n1	·	18	·	·	·	·
O=C(NC(=S)Nc1ccc(CN2CCOCC2)cc1)c1ccc([N+](=O)[O-])cc1	1	52*	3	i	6	-5
COc1cccc(NC(=S)NCc2ccc3c(c2)cc(C)n3C)c1	-3	7	·	i	-26	-9
COc1cc(C(=O)NCCc2c[nH]c3ccccc23)ccc1OCc1c(C)noc1C	-2	-11	10	i	-3	+
Cc1ccc(-c2cc(C(=O)N/N=C/c3c[nH]c4ccccc34)n[nH]2)o1	1	-9	-4	+	-23	-10
Cn1c(=O)c2c([nH]c(OCc3ccc(Cl)cc3Cl)[n+]2Cc2ccc(F)cc2)n(C)c1=O	-1	2	6	i	3	8
O=C(NN1CCOCC1)c1cc(-c2ccc(Br)cc2)nc2ccccc12	58*	3	1	i	7	3
CN(Cc1cnccn1)Cc1ccccc1OCC(O)CN1CCc2ccccc2C1 (stereo not drawn)	0	4	3	i	24	-11
CC(C)C/C(O)=C/c1nc2cc(Cl)ccc2oc1=O	0	13	-16	+	22	79*
CC1C(=O)N2CCCc3cc(NS(=O)(=O)c4ccccc4)cc1c32 (stereo not drawn)	·	15	4	·	·	·
C/C(=N\Nc1ccc(C(F)(F)F)cn1)c1ccncc1	-1	2	1	+	-6	+
